Source: ChEMBL document CHEMBL3877308, “Design, synthesis and in vitro biological evaluation of oligopeptides targeting E. coli type I signal peptidase (LepB)” (Bioorg Med Chem, 2017)
In brackets after ≈: the same amount, converted by molar mass.

Tests used:
Klebsiella pneumoniae = assay: Antibacterial activity against wild type Klebsiella pneumoniae […] after 16 to 20 hrs by broth microdilution assay; type: functional
Method in brief: (§1)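 MIC by broth microdilution in cation-adjusted Mueller-Hinton II medium, following EUCAST and CLSI guidelines; panel of Gram-negative strains plus S. aureus ATCC 29213.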

[1] = molecular target: Signal peptidase I (Escherichia coli K-12) (UniProt P00803); assay: (§2) Inhibition of full length Escherichia coli His6-tagged LepB expressed in Escherichia coli C43(DE3) assessed as residual activity at 0.01 uM using dabcyl-VEVGGTATAGAFSRPGLE-(EDANS) as substrate preincubated for 10 mins followed by substrate addition measured for 2 hrs by FRET assay relative to control
Method in brief: (§3)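 Enzyme came from the membrane fraction, extracted with 1% reduced Triton X-100 and purified by metal-chelation chromatography in 0.5% detergent. FRET pair was dabcyl acceptor and EDANS donor. EcLepB (final about 50 nM) was pre-incubated with compound 10 min at 22 °C. Reaction was then run with 8 µM substrate, following the linear fluorescence increase at 22 °C for 2 h.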

[2] = molecular target: Signal peptidase I (Escherichia coli K-12) (UniProt P00803); assay: as §2, with “0.313” for “0.01”; method in brief: as §3
[3] = molecular target: Signal peptidase I (Escherichia coli K-12) (UniProt P00803); assay: as §2, with “0.002” for “0.01”; method in brief: as §3
[4] = molecular target: Signal peptidase I (Escherichia coli K-12) (UniProt P00803); assay: Inhibition of full length Escherichia coli His6-tagged LepB expressed in Escherichia coli C43(DE3) assessed as residual activity at 5 uM using dabcyl-VEVGGTATAGAFSRPGLE-(EDANS) as substrate preincubated for 10 mins followed by substrate addition measured for 2 hrs by FRET assay relative to control; method in brief: as §3
Escherichia coli [5] = assay: Antibacterial activity against Escherichia coli CH3130 harboring tolC deletion mutant after 16 to 20 hrs by broth microdilution assay; type: functional
Method in brief: (§4)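 Broth microdilution MIC in cation-adjusted Mueller-Hinton II medium, following EUCAST and CLSI guidelines; tested on a panel of Gram-negative strains plus S. aureus ATCC 29213 (wild-type).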

[6] = molecular target: Signal peptidase I (Escherichia coli K-12) (UniProt P00803); assay: as §2, with “1.25” for “0.01”; method in brief: as §3
[7] = Hemolytic activity against human RBC at 100 uM after 45 mins by spectrophotometric method relative to control; type: ADME, cell-based, Erythrocyte; conditions: red blood cells (RBC), read-out: Activity
Method in brief: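 Hemolysis was tested using red blood cells from heparinized human blood.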

Escherichia coli [8] = assay: Antibacterial activity against Escherichia coli D22 harboring lpxC mutant after 16 to 20 hrs by broth microdilution assay; type: functional; method in brief: as §4
Pseudomonas aeruginosa [9] = assay: Antibacterial activity against wild type Pseudomonas aeruginosa PAO1 after 16 to 20 hrs by broth microdilution assay; type: functional; method in brief: as §1
Escherichia coli [10] = assay: Antibacterial activity against wild type Escherichia coli ATCC 25922 after 16 to 20 hrs by broth microdilution assay; type: functional; method in brief: as §1
[11] = molecular target: Signal peptidase I (Escherichia coli K-12) (UniProt P00803); assay: as §2, with “0.625” for “0.01”; method in brief: as §3
[12] = molecular target: Signal peptidase I (Escherichia coli K-12) (UniProt P00803); assay: as §2, with “0.02” for “0.01”; method in brief: as §3
Pseudomonas aeruginosa [13] = assay: Antibacterial activity against wild type Pseudomonas aeruginosa PAO750 harboring efflux defective mutant after 16 to 20 hrs by broth microdilution assay; type: functional; method in brief: as §4
[14] = Cytotoxicity against human HepG2 cells assessed as reduction in cell viability after 72 hrs by fluorescein diacetate dye based fluorometric microculture assay; type: toxicity
Method in brief: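 FMCA on HepG2 cells read at 72 h. Survival index (%) is fluorescence in test wells as percent of control cultures, with blank values subtracted. IC50 was obtained by non-linear regression of log concentration-effect curves.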

[15] = molecular target: Signal peptidase I (Escherichia coli K-12) (UniProt P00803); assay: as §2, with “0.005” for “0.01”; method in brief: as §3
[16] = molecular target: Signal peptidase I (Escherichia coli K-12) (UniProt P00803); assay: as §2, with “0.156” for “0.01”; method in brief: as §3
Staphylococcus aureus = assay: Antibacterial activity against wild type Staphylococcus aureus ATCC 29213 after 16 to 20 hrs by broth microdilution assay; type: functional; method in brief: as §1
Signal peptidase I = Signal peptidase I (Escherichia coli K-12, UniProt P00803); assay: Inhibition of full length Escherichia coli His6-tagged LepB expressed in Escherichia coli C43(DE3) using dabcyl-VEVGGTATAGAFSRPGLE-(EDANS) as substrate preincubated for 10 mins followed by substrate addition measured for 2 hrs by FRET assay
Method in brief: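 Enzyme extracted from the membrane fraction with 1% reduced Triton X-100 and purified by metal-chelation chromatography in 0.5% detergent. Enzyme (final ~50 nM) was pre-incubated with compound for 10 min at 22 °C. The linear rise in EDANS donor fluorescence (dabcyl acceptor) was then followed at 22 °C for 2 h. IC50 came from non-linear regression of sigmoidal rate-versus-concentration curves.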

[17] = molecular target: Signal peptidase I (Escherichia coli K-12) (UniProt P00803); assay: (§5) Inhibition of full length Escherichia coli His6-tagged LepB expressed in Escherichia coli C43(DE3) assessed as residual activity at 10 uM using dabcyl-VEVGGTATAGAFSRPGLE-(EDANS) as substrate preincubated for 10 mins followed by substrate addition measured for 2 hrs by FRET assay relative to control; method in brief: as §3
Acinetobacter baumannii = assay: Antibacterial activity against wild type Acinetobacter baumannii ATCC 19606 after 16 to 20 hrs by broth microdilution assay; type: functional; method in brief: as §1
[18] = molecular target: Signal peptidase I (Escherichia coli K-12) (UniProt P00803); assay: as §5, with “at 0.001” for “at 10”; method in brief: as §3
[19] = molecular target: Signal peptidase I (Escherichia coli K-12) (UniProt P00803); assay: as §5, with “at 0.0005” for “at 10”; method in brief: as §3
[20] = molecular target: Signal peptidase I (Escherichia coli K-12) (UniProt P00803); assay: Inhibition of full length Escherichia coli His6-tagged LepB expressed in Escherichia coli C43(DE3) at 100 uM using dabcyl-VEVGGTATAGAFSRPGLE-(EDANS) as substrate preincubated for 10 mins followed by substrate addition measured for 2 hrs by FRET assay relative to control; method in brief: as §3
[21] = molecular target: Signal peptidase I (Escherichia coli K-12) (UniProt P00803); assay: as §5, with “at 0.039” for “at 10”; method in brief: as §3
[22] = molecular target: Signal peptidase I (Escherichia coli K-12) (UniProt P00803); assay: Inhibition of full length Escherichia coli His6-tagged LepB expressed in Escherichia coli C43(DE3) assessed as residual activity at 2.5 uM using dabcyl-VEVGGTATAGAFSRPGLE-(EDANS) as substrate preincubated for 10 mins followed by substrate addition measured for 2 hrs by FRET assay relative to control; method in brief: as §3
[23] = molecular target: Signal peptidase I (Escherichia coli K-12) (UniProt P00803); assay: as §5, with “at 0.078” for “at 10”; method in brief: as §3
[24] = molecular target: Signal peptidase I (Escherichia coli K-12) (UniProt P00803); assay: Potency index, ratio of decanoyl-PTANA-CHO IC50 to compound IC50 for full length Escherichia coli His6-tagged LepB expressed in Escherichia coli C43(DE3)

Signal peptidase I (Escherichia coli K-12), sequence (P00803 whole entry): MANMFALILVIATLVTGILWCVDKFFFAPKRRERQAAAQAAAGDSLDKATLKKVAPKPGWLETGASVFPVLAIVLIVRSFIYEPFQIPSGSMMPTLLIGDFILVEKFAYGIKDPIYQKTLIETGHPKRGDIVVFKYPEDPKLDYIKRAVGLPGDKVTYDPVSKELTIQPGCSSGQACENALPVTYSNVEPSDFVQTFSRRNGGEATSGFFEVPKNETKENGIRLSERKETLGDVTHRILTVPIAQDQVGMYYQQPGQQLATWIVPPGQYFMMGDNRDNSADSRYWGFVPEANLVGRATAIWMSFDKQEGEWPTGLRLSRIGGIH
Signal peptidase I, sequence (P00803 whole entry): as above

SMILES | MIC (Klebsiella pneumoniae) | Activity [1] | Activity [2] | Activity [3] | Activity [4] | MIC (Escherichia coli [5]) | Activity [6] | hemolysis at 0.75 h, 100 µM [7] | MIC (Escherichia coli [8]) | MIC (Pseudomonas aeruginosa [9]) | MIC (Escherichia coli [10]) | Activity [11] | Activity [12] | MIC (Pseudomonas aeruginosa [13]) | IC50 at 72 h [14] | Activity [16] | MIC (Staphylococcus aureus) | IC50 (Signal peptidase I) | Activity [17] | MIC (Acinetobacter baumannii) | further results
CCCCCCc1ccc(-c2ccc(C(=O)N3CC(CN)C[C@H]3C(=O)N[C@H](C(=O)N[C@@H](C)C(=O)N[C@@H](CC(N)=O)C(=O)N[C@@H](C)B(O)O)[C@H](C)O)cc2)cc1 (some centres undefined) | 8 µg/mL (≈ 10.4 µM) | 51.8% | 25.3% | 85.8% | 28.2% | 2 µg/mL (≈ 2.61 µM) | 28.4% | 2.5% | 0.5 µg/mL (≈ 0.653 µM) | 64 µg/mL (≈ 83.6 µM) | 16 µg/mL (≈ 20.9 µM) | 25.1% | 36.2% | 4 µg/mL (≈ 5.22 µM) | 15.6 µM | 27.4% | 0.25 µg/mL (≈ 0.326 µM) | 6 nM | 24.6% | 8 µg/mL (≈ 10.4 µM) | Activity [15]: 60.1%; Activity [18]: 86.8%; Activity [19]: 88.8%; inhibition [20]: > 50%; Activity [21]: 27.7%; Activity [22]: 24.8%; Activity [23]: 25.7%
CCCCCCCCCC(=O)N1CCC[C@H]1C(=O)N[C@H](C(=O)N[C@@H](C)C(=O)N[C@@H](CC(N)=O)C(=O)N[C@@H](C)B1O[C@@H]2C[C@@H]3C[C@@H](C3(C)C)[C@]2(C)O1)[C@H](C)O | > 64 µg/mL | 84.2% | 19.7% | 81.9% | 10.6% | > 64 µg/mL | 16.9% | 0.4% | > 64 µg/mL | > 64 µg/mL | > 64 µg/mL | 18.1% | 66.8% | > 64 µg/mL | 7.8 µM | 29.6% | 32 µg/mL (≈ 42.1 µM) | 48 nM | 0.084% | > 64 µg/mL | Ratio IC50 [24]: 25; Activity [18]: 84.5%; Activity [19]: 82.6%; inhibition [20]: > 50%; Activity [21]: 47%; Activity [22]: 17.2%; Activity [23]: 36.4%
